Laboratory results from PubChem BioAssay AID1136 (Sanford-Burnham Center for Chemical Genomics, 2008).
Out of some 200,000 compounds screened, fewer than 10 were called active. The list is a sample of the results. Unmarked numbers belong to inactive results.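 Rule for the calls: active = activation factor at least 2 at 20 µM; inactive = the rest.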

Target: Alkaline phosphatase, tissue-nonspecific isozyme (Homo sapiens) (UniProt P05186)
Experiment: activation of human TNAP, high DEA acceptor – biochemical, luminescence, uHTS, primary screen (AID 1136)
Settings: purified TNAP, CDP-star luminescence, 1 M DEA, 30 min; at 20 µM; active compounds read high; 0 = EDTA background, 1 = DMSO-only activity
Outline: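 Assay system: human TNAP; Input: enzyme diluted 1/800 final; Reagent: CDP-star luminogenic substrate at 100 µM final; Timing: 30 min, room temperature; Signal: luminescence; Evaluation: TNAP activation factor scaled between EDTA and DMSO control wells.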

Chain of Alkaline phosphatase, tissue-nonspecific isozyme (Homo sapiens) (P05186 whole entry, looked up): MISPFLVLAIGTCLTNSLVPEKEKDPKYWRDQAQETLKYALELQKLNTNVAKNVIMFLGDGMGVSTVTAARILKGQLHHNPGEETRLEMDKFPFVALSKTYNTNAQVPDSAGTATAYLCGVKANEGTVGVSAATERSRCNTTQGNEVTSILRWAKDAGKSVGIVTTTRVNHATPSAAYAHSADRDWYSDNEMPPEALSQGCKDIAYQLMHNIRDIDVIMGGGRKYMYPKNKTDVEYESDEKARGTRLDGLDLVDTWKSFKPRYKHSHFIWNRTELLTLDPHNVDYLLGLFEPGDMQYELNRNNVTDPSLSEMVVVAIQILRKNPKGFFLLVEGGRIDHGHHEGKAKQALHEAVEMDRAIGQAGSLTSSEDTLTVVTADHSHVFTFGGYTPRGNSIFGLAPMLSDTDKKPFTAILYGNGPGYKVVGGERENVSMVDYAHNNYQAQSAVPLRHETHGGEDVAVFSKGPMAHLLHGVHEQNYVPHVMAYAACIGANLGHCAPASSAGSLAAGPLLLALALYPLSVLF

Q: `CCCCN1C(=O)c2ccc(C(=O)Nc3ccc(S(=O)(=O)N(C)C)cc3)cc2C1=O` was tested. Which activation factor did it give?
A: Its activation factor is 1.

Q: How did the activation factor turn out when `CC1CCCN(S(=O)(=O)c2ccc(N(C(=O)c3cnccn3)C(C(=O)NC3CCCCC3)c3cccs3)cc2)C1` (configuration not stated) was run?
A: Its activation factor is 0.9.

Q: `CCN(CC(=O)NC1CCS(=O)(=O)C1)c1nc(-c2cccnc2)nc2ccccc12` (configuration not stated) was tested. Which activation factor did it give?
A: The activation factor was 1.

Q: Which activation factor does the source give for `Cc1cc(SCC(=O)NCCN2C(=O)CSC2=O)nc2ccccc12` here?
A: The activation factor was 1.

Q: How did the activation factor turn out when `CCCNS(=O)(=O)c1ccc(CCC(=O)N2CCCC2)cc1` was run?
A: Its activation factor is 1.1.

Q: `Cc1nc2sc3c(c2c(=O)n1NC(=O)CCl)CCCC3` was tested. Which activation factor did it give?
A: Its activation factor is 1.

Q: Which activation factor does the source give for `COc1cccc(CC2(CO)CCN(Cc3cnc(-c4cccc(C)c4)nc3)CC2)c1` here?
A: Its activation factor is 1.1.

Q: `COc1ccc(C(=O)NCC(=O)N/N=C/c2ccc([N+](=O)[O-])s2)cc1OC` was tested. Which activation factor did it give?
A: The activation factor was 0.9.

Q: For `CCN(C(=O)c1ccc(Br)cc1)c1ccccc1`, which activation factor is on record?
A: Its activation factor is 1.

Q: `Cc1ccc(S(=O)(=O)NC(=O)COc2ccccc2C)cc1` was tested. Which activation factor did it give?
A: The activation factor was 1.

Q: `CCOc1ccc(C(=O)NCCCN2CCCC2=O)cc1` was tested. Which activation factor did it give?
A: Its activation factor is 1.

Q: `CCN(CC)C(=O)C(=O)c1cn(CC(=O)NCc2ccc3c(c2)OCO3)c2ccccc12` was tested. Which activation factor did it give?
A: Its activation factor is 1.

Q: Which activation factor does the source give for `COc1ccccc1C(=O)Nn1c(-c2cccs2)nc2ccccc2c1=O` here?
A: The activation factor was 1.

Q: Which activation factor does the source give for `O=C(NCCc1ccccc1)C1CCC(Cn2c(=O)c3ccccc3n(Cc3cccnc3)c2=O)CC1` (configuration not stated) here?
A: Its activation factor is 0.9.

Q: `Cc1cc(/C=C2/NC(=O)NC2=O)c(C)n1-c1cccnc1` was tested. Which activation factor did it give?
A: Its activation factor is 1.1.

Q: For `O=C(/C=C/c1ccc([N+](=O)[O-])cc1)NCCSCc1ccco1`, which activation factor is on record?
A: The activation factor was 1.

Q: How did the activation factor turn out when `COc1ccc(Cl)cc1C(=O)NNC(=S)NC(=O)/C=C/c1ccco1` was run?
A: The activation factor was 1.1.

Q: How did the activation factor turn out when `Cc1cc(C)c(S(=O)(=O)N2CCOCC2)cc1C` was run?
A: The activation factor was 1.

Q: `Cc1ccc(S(=O)(=O)NNC(=O)Nc2cccc3ccccc23)cc1` was tested. Which activation factor did it give?
A: Its activation factor is 1.

Q: For `CCC(C)(C)C1CCC(=NNC(=O)c2ccc(Br)o2)CC1` (configuration not stated), which activation factor is on record?
A: The activation factor was 1.1.

Q: For `C=CCc1ccc(OCC(O)CN2CCN(Cc3ccccc3)CC2)c(OC)c1` (configuration not stated), which activation factor is on record?
A: Its activation factor is 1.

Q: For `O=C(CC(=O)N/N=C\c1cccc(Cl)c1Cl)NCc1ccccc1`, which activation factor is on record?
A: Its activation factor is 1.

Q: With `CCCCC(CC)CNC(=O)C(=O)C1C(=O)Nc2ccccc21` (configuration not stated) as the molecule, how does the activation factor read?
A: Its activation factor is 1.

Q: How did the activation factor turn out when `CCNC(=O)CC1C(=O)N(c2ccc(OC)cc2)C(=S)N1CCc1ccncc1` (configuration not stated) was run?
A: The activation factor was 1.

Q: Which activation factor does the source give for `COC(=O)CCSc1cc([N+](=O)[O-])cc2c1c(C1OCCS1)nn2-c1ccccc1` (configuration not stated) here?
A: Its activation factor is 1.

Q: With `Cc1nnsc1C(=O)N/N=C/c1cccc(C(F)(F)F)c1` as the molecule, how does the activation factor read?
A: Its activation factor is 1.

Q: With `Cc1ccccc1CC1(CO)CCCN(Cc2ccc3c(c2)OCCO3)C1` (configuration not stated) as the molecule, how does the activation factor read?
A: The activation factor was 1.1.

Q: For `Clc1cccc(CN2COc3c(cc(Cl)c4cccnc34)C2)c1`, which activation factor is on record?
A: Its activation factor is 1.1.

Q: For `O=[N+]([O-])c1cc(S(=O)(=O)CCCN2CCOCC2)ccc1F`, which activation factor is on record?
A: The activation factor was 1.

Q: Which activation factor does the source give for `CC(=O)c1cccc(NC(=O)[C@@H](NC(N)=O)C(C)C)c1` here?
A: The activation factor was 1.

Q: Which activation factor does the source give for `Cc1ccc(S(=O)(=O)N(CC(=O)NN=C2CCN(C)CC2)c2ccc(F)cc2)cc1` here?
A: The activation factor was 1.

Q: Which activation factor does the source give for `COc1ccc(/C(C)=N/NC(=O)CCC(=O)Nc2ccc(Cl)cc2Cl)c(OC)c1` here?
A: Its activation factor is 0.9.

Q: With `O=C1CCC(CCC(=O)N2CCCC(C(=O)c3ccc(Cl)cc3)C2)=NN1` (configuration not stated) as the molecule, how does the activation factor read?
A: The activation factor was 1.1.

Q: `COCC(C)NC(=O)COc1nncc2ccccc12` (configuration not stated) was tested. Which activation factor did it give?
A: Its activation factor is 1.1.

Q: `COC(=O)C1CCN(CC(N)=O)CC1` was tested. Which activation factor did it give?
A: The activation factor was 1.1.

Q: Which activation factor does the source give for `O=C(CC12CC3CC(CC(C3)C1)C2)NCc1ccco1` here?
A: The activation factor was 1.

Q: How did the activation factor turn out when `CCN(CC)c1ccc(C(=O)N/N=C(\C)c2cccc(OC)c2)cc1` was run?
A: Its activation factor is 1.

Q: `CCN(CC)c1ccc2c(Nc3ccccc3)c(C=O)c(=O)oc2c1` was tested. Which activation factor did it give?
A: Its activation factor is 1.

Q: Which activation factor does the source give for `CCn1c2ccccc2c2cc(NC(=O)COC(=O)c3cc(S(=O)(=O)N4CCCCC4)ccc3Cl)ccc21` here?
A: The activation factor was 1.

Q: How did the activation factor turn out when `CC(CC(=O)N1CCN(c2ccccc2)CC1)c1ccccc1` (configuration not stated) was run?
A: The activation factor was 1.

Q: For `CC1=CC2=NC(=O)CC(C)(C(=O)N(CC(=O)NC(C)(C)C)Cc3ccccc3)N2C=C1` (configuration not stated), which activation factor is on record?
A: The activation factor was 1.1.

Q: For `COc1ccc(C)cc1NC(=O)CSc1nnc(CC(=O)Nc2ccccc2F)n1C`, which activation factor is on record?
A: Its activation factor is 1.1.

Q: Which activation factor does the source give for `CCN(CC)C(=O)Oc1ccc(OC(=O)N(CC)CC)cc1` here?
A: The activation factor was 1.1.

Q: `O=C(c1ccc(Cl)c([N+](=O)[O-])c1)N1CCN(c2ccccc2)CC1` was tested. Which activation factor did it give?
A: Its activation factor is 1.

Q: How did the activation factor turn out when `O=C(CN1C2=NCCN2c2ccccc21)c1cccs1` was run?
A: The activation factor was 1.1.

Q: `O=C1OC(/C=C/c2ccccc2)=NC/1=C/c1ccco1` was tested. Which activation factor did it give?
A: Its activation factor is 1.

Q: How did the activation factor turn out when `O=C(/C=C/c1c(F)cccc1Cl)Nc1nn[nH]n1` was run?
A: Its activation factor is 1.

Q: How did the activation factor turn out when `CC(C)(C)NCc1cc(Br)ccc1OC1CCCC1` was run?
A: The activation factor was 1.

Q: `CCOC(=O)c1cccc(NC(=O)CCOc2ccccc2)c1` was tested. Which activation factor did it give?
A: Its activation factor is 1.

Q: `CCC(C)NC(=O)Cn1nc(C(F)(F)F)c2c1CCC2` (configuration not stated) was tested. Which activation factor did it give?
A: The activation factor was 1.1.

Q: `COc1cc(OC)cc(-c2nnc(SCC(=O)Nc3ccc(C(=O)O)cc3)s2)c1` was tested. Which activation factor did it give?
A: Its activation factor is 1.

Q: `COc1ccc(N2C(=O)CC(Nc3ccc(F)cc3)C2=O)c([N+](=O)[O-])c1` (configuration not stated) was tested. Which activation factor did it give?
A: The activation factor was 1.
